Measurements taken from PMC6104147 (Journal of Pharmaceutical Analysis, 2018).

Legend:
Stock solution stability = format: physicochemical; conditions: stock solution in methanol; for Long-term stability of stock solution, time with no significant change: 5 °C
Outline: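 Methanol stock solutions of the analyte (500 µg/mL) and its deuterated internal standard (100 µg/mL) were tested for short-term and long-term stability. Working solutions were made by dilution in methanol. Stock and working solutions were stored at 2–8 °C.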

PDE-5 = conditions: cited from earlier work
[1] = format: in vivo, human
Outline: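 Single oral 20 mg tablet dose, test vs reference formulation, given fasting to 24 healthy Indian subjects. The test compound was measured in plasma by LC-MS/MS with a deuterated internal standard. 200 µL plasma was extracted on Strata-X-C SPE and run on a Synergi Hydro-RP C18 column. Mobile phase was methanol:10 mM ammonium formate pH 4.0 (90:10) at 0.9 mL/min, with positive ESI MRM. Calibration range was 0.50–500 ng/mL, and non-compartmental PK was calculated.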

[2] = Stability of tadalafil in human plasma under storage and process conditions; format: in vitro ADME
Whole blood stability = format: in vitro ADME, human; conditions: 25 °C
[3] = cited from earlier work
[4] = 20 mg oral, fasting, 24 subjects

Long-term stability of stock solution, time with no significant change (Stock solution stability) | Short-term stability of stock solution, time remained stable (Stock solution stability; room temperature) | Intra subject variation of AUC 0-inf [1, 4] [% CV] | Intra subject variation of AUC 0–168 h [1, 4] [% CV] | Intra subject variation of Cmax [1, 4] [% CV] | Cmax ([1]; male, human, plasma, po, 20 mg) [ng/mL] | Tmax ([1]; male, human, plasma, po, 20 mg) [h] | half-life ([1]; male, human, plasma, po, 20 mg) [h] | Ratios of mean log-transformed Cmax, AUC0–168 h and AUC0-inf and their 90% confidence intervals ([1]; test vs reference, overall range, acceptance criterion 80%–125%) | Time found stable in plasma at room temperature ([2]; controlled blank plasma) | Time stable in extracted plasma samples, room temperature ([2]; extracted plasma samples) [h] | Whole blood stability, time with no evidence of degradation (Whole blood stability) | SMILES | Selectivity for PDE-5 over other PDE isozymes (PDE-5) [times] | Selectivity for PDE-5 over PDE-1–4 and PDE-7–10 (PDE-5) [times] | Bioavailability [3] | Fraction of the metabolized drug excreted in the urine [3]
up to 10 days | up to 7 h | – | – | – | – | – | – | – | – | – | – | [2H]C([2H])([2H])N1CC(=O)N2[C@H](c3ccc4c(c3)OCO4)c3[nH]c4ccccc4c3C[C@@H]2C1=O [TAD-d3, tadalafil-d3] | – | – | – | –
– | – | – | – | – | – | – | – | – | – | – | – | CCCc1nn(C)c2c(=O)[nH]c(-c3cc(S(=O)(=O)N4CCN(C)CC4)ccc3OCC)nc12 [sildenafil] | 41 | – | – | –
up to 10 days | – | 11.56 | 10.09 | 9.53 | 396 | ~2.37 | 18.6 ± 2.47 | 99.2% to 110.9 | up to 12 h | 12 | up to 2 h | CN1CC(=O)N2[C@H](c3ccc4c(c3)OCO4)c3[nH]c4ccccc4c3C[C@@H]2C1=O [tadalafil] | – | 1000 | approximately 80% | one third
